Screening results: PubChem, several laboratories
STAT3 act: IL-6 driven STAT3 reporter potentiators, primary screen, U3A cells, luciferase, luminescence, MLSCN library. IL-6 STAT3-luciferase reporter; 100% = signal with IL-6 EC80 alone. activation (% of control), % at 5.6 µM. 190,000 tested, 0.91% active;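 active means activation above the screen-wide mean of compound activation plus 3 SD, cut at about 130% in these data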;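 further: 0% = background luminescence of wells with medium and substrate only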
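Test system: STAT3-luciferase reporter U3A cells; Detection: reporter luminescence signal; Times: 1 h compound pre-exposure, 6 h IL-6 stimulation, 37 °C; Benchmarks: IL-6-only high control; Also added: IL-6 stimulus at 33 ng/mL final.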
STAT1 act: STAT1 signaling activators, primary screen, cell-based, HTS, luciferase reporter; 200,000 tested, 2.6% active; AID 932, 2007; NIH 3T3 STAT1-luciferase reporter, IFN-gamma, luminescence; 100% = IFN-gamma alone, no compound; activation (% of control), % at 5.5 µM;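 active means activation above the screen-wide mean activation plus 3 SD, cut at about 130% in these data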;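 further: raw ratio to IFN-gamma control signal so 100% means no change and 0% no light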
STAT1 blocker: STAT1 signaling inhibitors, primary screen, cell-based, HTS, luciferase reporter; inhibition, % at 5.5 µM; AID 920, 2007; 200,000 tested, 0.35% active; NIH 3T3 STAT1-luciferase reporter, IFN-gamma, luminescence;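 active means inhibition above a set limit, the mean inhibition across all tested compounds plus 3 SD, cut at about 34% in these data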;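 further: 0% = IFN-gamma with DMSO and 100% = IFN-gamma with 300 µM nifuroxazide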
STAT3 inh-1: IL-6 driven STAT3 reporter inhibitors, primary screen, U3A cells, luciferase, luminescence, MLSCN library. 190,000 tested, 0.89% active. inhibition, % at 5.5 µM. IL-6 STAT3-luciferase reporter; host cell line lacks STAT1;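 active means inhibition above the mean inhibition across all screened compounds plus 3 SD, cut at about 44% in these data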;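 further: 0% = DMSO only wells and 100% = 100 µM nifuroxazide control wells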
APP 5'UTR act: activators of APP 5'UTR luciferase reporter, primary screen, SH-SY5Y cells; SH-SY5Y APP 5'UTR luciferase reporter, luminescence; zero percent = DMSO vehicle wells; AID 1276, 2008; activation, % at 2 µM; 190,000 tested, 1% active;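 active means activation above a set limit, based on mean plus 3 SD of controls, cut at about 140% in these data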
NF-kB neuron act: activators of NF-kB expression in neurons, primary screen, cell-based, HTS | human neuronal cells, NF-kB reporter expression; hits give high values | 190,000 tested, 1.6% active | fold change at 12.5 µM; in the data active means fold change above about 3.3
STAT3 inh-2: STAT3 reporter inhibitors, retest of hits, confirmation, U3A cells, luciferase, luminescence; inhibition, % at 5.7 µM; shares compounds with STAT3 inh-1; 1,200 tested, 45% active; IL-6 STAT3 luciferase reporter; cell line lacks STAT1;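 active means inhibition above the hit cutoff computed for the primary STAT3 screen, cut at about 44% in these data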;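 further: 0% = IL-6 plus DMSO and 100% = IL-6 plus nifuroxazide control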
NFkB inh 2: NF-kB reporter inhibitors in human cells, confirmation, counter-screen for STAT3 inhibitor project, cell-based, HEK293T, luciferase, TNF-alpha stimulus. AID 1308, 2008. shares compounds with STAT3 inh-1. TNF-alpha induced. inhibition, % at 5.7 µM. 1,200 tested, 36% active;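 active means inhibition above the mean of solvent-only control wells plus 3 SD, cutoff set per campaign, cut at about 13% in these data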;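 further: 0% = TNF-alpha with DMSO and 100% = TNF-alpha with MG high control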
STAT1 inh 2: STAT1 reporter inhibitors, IFN-gamma induced, confirmation, counter-screen for STAT3 inhibitor project, cell-based, NIH 3T3, luciferase luminescence | shares compounds with STAT3 inh-1 | NIH 3T3 STAT1-luciferase reporter | inhibition, % at 5.7 µM | 1,200 tested, 27% active | AID 1317, 2008;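 active means inhibition above the mean plus 3 SD of solvent-only control wells, limit set per screening run, cut at about 16% in these data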;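 further: 0% = DMSO with IFN-gamma and 100% = nifuroxazide control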
Active calls of the source: *; . = no result given. Only some compounds are listed: those with a hit (about 4.9% of all), similar ones and a draw of the others.

SMILES	STAT3 act	STAT1 act	STAT1 blocker	STAT3 inh-1	APP 5'UTR act	NF-kB neuron act	STAT3 inh-2	NFkB inh 2	STAT1 inh 2
Cc1ccc(S(=O)(=O)C(C#N)c2nc3ccccc3nc2N2CCN(C)CC2)cc1 (stereo not drawn)	66.6	109.4	-10.3	43.5*	-3.3	0.87	59.3*	19.4*	2.5
O=C1C(=C2SCCCS2)CC/C1=C\c1ccc(F)cc1	10.8	72.6	30.7	114.9*	48.7	2.4	92.6*	81.4*	-1.5
CNc1nnc(-c2ccc(N(C)C)cc2)s1	56.9	86.6	14.5	53.3*	115.4	4.72*	19.1	-9.5	-57.4
CSc1ccccc1-c1nnc(-c2ccc(Cl)cc2Cl)o1	92.9	122.4	-25.1	15.8	5.9	2.88	.	.	.
Cc1nc2sccn2c1-c1csc(NCc2ccccc2)n1	43.7	89.7	11.3	66.1*	0.8	0.74	51.3*	8.9	12.0
CCOC(=O)CNC(=O)CSc1nnc(SCC(=O)NCC(=O)OCC)s1	102.0	101.6	-1.7	1.4	3.8	0.95	.	.	.
CC(C)n1c(O)c(N=NC(=O)c2ccccc2NS(=O)(=O)c2cccs2)c2ccccc21	105.2	99.6	0.4	-0.3	-7.2	1.22	.	.	.
O=C(CSc1nnc(-c2ccncc2)n1-c1ccc(F)cc1)NNC(=O)c1cccc(O)c1	110.1	90.8	10.0	-14.1	5.2	1.3	.	.	.
O=C(CN1C(=O)S/C(=C/c2ccc(N3CCOCC3)cc2)C1=O)N1CCOCC1	108.0	113.2	-15.1	-6.7	37.6	1.58	.	.	.
Cc1ccnc(NC(=O)/C=C/c2ccccc2Cl)c1	55.4	121.2	-23.4	54.6*	185.6*	8.67*	27.7	-9.0	-100.1
Cc1ccc(C(=O)Nc2nnc(SCC(=O)N3CCCc4ccccc43)s2)cc1	47.2	82.1	19.8	62.3*	58.8	7.12*	71.0*	55.8*	49.2*
CCOc1ccc(C(=O)Nc2cc(C)on2)cc1	65.7	103.7	-4.1	46.0*	108.6	3.59*	2.4	-23.1	-52.2
O=C(Nc1ccc(S(=O)(=O)N2CCCC2)cc1)c1ccc(CN2CCOCC2)cc1	50.3	95.3	5.2	65.3*	-5.8	0.32	52.5*	15.3*	12.7
O=C(CCCOc1ccccc1)N1CCCc2ccccc21	103.4	113.0	-20.4	-3.9	20.0	1.71	.	.	.
CCCCCC(=O)NCc1c(C(F)(F)F)nn(C)c1N1CCOCC1	99.3	97.0	1.1	6.4	27.5	0.97	.	.	.
CC(=O)Nc1ccc(S(=O)(=O)Nc2cccc(-c3nc4ccccc4o3)c2)cc1	82.2	100.1	-0.1	26.8	1.8	0.95	.	.	.
COc1cccc2c1OC[C@@H](CO)[C@H]2N(C)C(=O)Nc1ccc(Cl)cc1Cl	68.3	89.0	12.2	44.0*	.	0.71	30.9	3.1	17.2*
COc1ccc2c(c1)oc(=O)c1c3ccccc3[nH]c21	53.0	128.0	-31.9	59.9*	73.4	1.04	62.2*	-10.1	-53.1
CNc1nc(N)nc(-c2cc(Cl)ccc2OC)n1	107.0	99.8	-1.2	-3.4	23.6	0.92	.	.	.
COc1ccc(NC(NC(=O)c2ccc(OC)cc2)C(Cl)(Cl)Cl)cc1 (stereo not drawn)	65.8	81.9	20.1	49.9*	-8.8	0.95	27.1	0.4	11.3
CCCC(=O)N1CCN(c2ccc(NC(=O)c3cccs3)cc2Cl)CC1	96.8	88.5	12.1	9.4	-2.5	0.75	.	.	.
CCc1ccc(S(=O)(=O)Nc2cc(SCC(=O)O)c(O)c3ccccc23)cc1	109.3	100.1	-1.8	-6.1	-5.8	0.69	.	.	.
CCCCCCCCCn1c2c(c(=N)c3c1CCC3)CCC2	33.0	74.1	28.1	82.2*	-18.2	2.13	84.8*	58.5*	30.1*
CC(C)N(C(=O)CS(=O)(=O)c1ccc(Cl)c(Cl)c1)C(C)C	106.4	95.9	4.6	2.4	-4.2	0.86	.	.	.
Cc1ccc(C(=O)/C=C/Nc2cccc(O)c2)cc1	23.8	92.4	6.6	94.2*	138.4*	13.3*	90.0*	32.5*	34.0*
SMILES	STAT3 act	STAT1 act	STAT1 blocker	STAT3 inh-1	APP 5'UTR act	NF-kB neuron act	STAT3 inh-2	NFkB inh 2	STAT1 inh 2
Cc1oc(-c2ccc(Cl)cc2)nc1CN1CCCC(C(=O)NCc2ccco2)C1 (stereo not drawn)	97.5	93.0	7.7	5.5	16.9	0.61	.	.	.
CC[n+]1c(C=C2C=C(C)OC(C)=C2)sc2ccccc21	30.8	73.9	29.0	84.1*	-8.7	0.85	85.2*	26.6*	4.0
O=C(COC(=O)COc1ccccc1)Nc1ccc(S(=O)(=O)N2CCOCC2)cc1	97.9	96.2	1.7	4.4	-11.2	0.92	.	.	.
FC(F)(F)c1ccc(N2CCN(c3cc(-c4ccccc4)nc4ncnn34)CC2)nc1	65.1	85.1	16.3	48.1*	12.7	1.19	46.2*	14.9*	27.2*
O=C(Nc1nc(-c2cc3ccccc3o2)cs1)c1ccc(S(=O)(=O)N2CCCC2)cc1	53.3	80.8	21.1	57.5*	13.5	0.65	77.4*	24.9*	20.1*
COc1ccc(CN(C)C(C)C(=O)Nc2ccc(S(=O)(=O)N3CCCC3)cc2)c(OC)c1OC (stereo not drawn)	64.1	74.5	26.4	44.7*	13.6	0.78	31.5	3.4	17.8*
N/C(Cc1ccc(Cl)cc1)=N\OC(=O)C1CCCCC1	111.7	99.3	0.8	-17.1	9.5	1.23	.	.	.
Fc1cccc(F)c1/C=C/c1ccc2ccccc2n1	54.6	102.9	-3.3	56.2*	165.7*	4.42*	6.8	23.0*	-30.3
Cc1ccc(OCCN2CCN(C(=O)CCC(=O)Nc3nnc(C)s3)CC2)cc1	99.8	109.1	-10.0	4.4	-8.0	1.24	.	.	.
CCN(CC)S(=O)(=O)c1ccc(NC(=O)c2ccc(CN3CCOCC3)cc2)cc1	47.2	88.0	10.8	66.2*	-31.2	0.74	79.9*	26.4*	6.9
O=C(Nc1ccc(S(=O)(=O)N2CCCC2)cc1)c1ccc(OCC2CCCO2)cc1 (stereo not drawn)	69.6	91.8	7.3	39.3	-14.0	1.09	.	.	.
